Measured values collected from several papers.
Compare with care: the assays were run in different laboratories.
Target: Serine/threonine-protein kinase MARK1 (MARK1, Homo sapiens, UniProt Q9P0L2)

| SMILES | assay | setting | quantity | value |
| --- | --- | --- | --- | --- |
| N#CC1(c2ccccn2)CCN(Cc2cc(C(=O)O)c(=O)n3ccccc23)CC1 | cell-free assay, competition with immobilised ligand | 1 µM | remaining binding | 94% |
| C#Cc1n[nH]c2c(-c3cn([C@@H](C)c4ccccn4)c(=O)[nH]c3=O)cc(F)cc12 | enzyme activity, inhibitor | 0.1 µM | inhibition | 4.9% |
| Cn1cc(-c2cccc(N3CCc4c(sc5c4CC(C)(C)C5)C3=O)c2CO)cc(Nc2ccncn2)c1=O | enzyme activity, inhibitor | 1 µM | inhibition | 1% |
| Cn1cncc1[C@@](O)(COc1ccc(C#N)cc1-c1ccc(OC(F)(F)F)cc1)c1ccc(C#N)cc1 | cell-free assay, competition with immobilised ligand | 1 µM | remaining binding | 100% |
| COc1cc(Nc2ncc(F)c(Nc3ccc4c(n3)NC(=O)C(C)(C)O4)n2)cc(OC)c1OC | binding, competition with immobilised ligand | 10 µM | inhibition | 94% |
| CC(C)(C)c1cc(C=C(C#N)C#N)cc(Br)c1O | enzyme activity, inhibitor | 0.5 µM | remaining activity | 98.8% |
| Cc1nn(C)cc1-c1nc2c(N3CCN(Cc4ccc(Cl)cc4)CC3)c(Cl)cnc2[nH]1 | binding, competition with immobilised ligand | 1 µM | remaining binding | 78% |
| O=c1[nH]c2ccccc2n1C1CCN(Cc2ccc(-c3[nH]c4cc5ncnc5cc4nc3-c3ccccc3)cc2)CC1 | cell-free assay | 0.5 µM | remaining signal | 104% |
| C#Cc1n[nH]c2c(-c3cn([C@@H](C)c4ccccc4)c(=O)[nH]c3=O)cc(F)cc12 | enzyme activity, inhibitor | 0.1 µM | inhibition | 4.1% |
| Cn1cc(-c2cc(F)cc(N3CCn4c(cc5c4CCCC5)C3=O)c2CO)cc(Nc2ccc(N3CCN(C4COC4)CC3)cn2)c1=O | enzyme activity, inhibitor | 0.1 µM | inhibition | 10% |
| Nc1ncc(-c2nc(N3CCOCC3)nc(N3CCOCC3)n2)c(C(F)F)n1 | binding, competition with immobilised ligand | 10 µM | remaining binding | 88% |
| COc1ncccc1-c1cnn2ccc(N3CCN(C(=O)OC(C)C)CC3)nc12 | binding, competition with immobilised ligand | 1 µM | remaining binding | 100% |
